# Test results: ChEMBL document CHEMBL1124924, “Aromatic thiazole derivatives: structurally novel and selective serotonin-3 receptor antagonists” (J Med Chem, 1990)
# Experiments:
# Rattus norvegicus [1] = assay: Percent inhibition of serotonin-induced B-J reflex (Bezold-Jarisch reflex)in the right femoral vein of rat at a dose of 50 ug/kg; type: functional
# Summary of the method: (§1)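 Rats given test compound and serotonin intravenously through a cannula in the right femoral vein. Von Bezold-Jarisch reflex read as blockade of serotonin-induced bradycardia. Otherwise run by a previously published procedure.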
# Rattus norvegicus [2] = assay: Percent response to 100 ug/kg serotonin was determined as blockade of serotonin-induced bradycardia in anesthetized rat; type: functional
# Summary of the method: (§2)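 Rat von Bezold–Jarisch reflex, read as blockade of serotonin-induced bradycardia. Test compound and serotonin were both given iv through a cannula in the right femoral vein.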
# [3] = target: T1, Serotonin 3 (5-HT3) receptor (Rattus norvegicus, UniProt P35563+Q9JJ16); assay: In vitro displacement of [3H]ICS-205-930 from 5-hydroxytryptamine 3 receptor in cultured NG-108-15 […] cells
# T1 sequence (P35563 whole entry): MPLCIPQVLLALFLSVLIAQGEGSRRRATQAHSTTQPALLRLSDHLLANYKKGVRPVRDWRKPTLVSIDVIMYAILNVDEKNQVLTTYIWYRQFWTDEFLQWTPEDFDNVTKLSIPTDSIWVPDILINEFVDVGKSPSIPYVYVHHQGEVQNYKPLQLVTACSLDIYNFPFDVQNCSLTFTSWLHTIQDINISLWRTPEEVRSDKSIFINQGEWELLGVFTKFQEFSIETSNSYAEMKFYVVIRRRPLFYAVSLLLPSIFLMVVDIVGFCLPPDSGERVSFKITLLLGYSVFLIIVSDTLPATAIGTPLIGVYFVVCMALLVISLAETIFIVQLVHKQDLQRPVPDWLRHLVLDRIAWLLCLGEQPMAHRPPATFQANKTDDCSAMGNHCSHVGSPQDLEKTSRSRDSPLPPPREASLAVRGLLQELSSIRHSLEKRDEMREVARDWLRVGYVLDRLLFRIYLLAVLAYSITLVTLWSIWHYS
# T1 sequence (Q9JJ16 whole entry): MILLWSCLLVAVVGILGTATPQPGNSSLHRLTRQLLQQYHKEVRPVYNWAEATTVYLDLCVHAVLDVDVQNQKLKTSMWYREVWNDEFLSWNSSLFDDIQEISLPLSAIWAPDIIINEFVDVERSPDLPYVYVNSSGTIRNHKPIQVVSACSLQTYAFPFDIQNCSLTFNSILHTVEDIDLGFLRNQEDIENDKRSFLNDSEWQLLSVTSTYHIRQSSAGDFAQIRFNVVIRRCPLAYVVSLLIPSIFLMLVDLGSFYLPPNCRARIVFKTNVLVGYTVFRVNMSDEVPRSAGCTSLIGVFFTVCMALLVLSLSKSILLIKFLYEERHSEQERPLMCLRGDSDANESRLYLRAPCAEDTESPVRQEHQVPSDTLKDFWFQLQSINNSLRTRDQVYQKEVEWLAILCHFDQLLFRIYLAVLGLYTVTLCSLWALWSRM
# Rattus norvegicus [4] = assay: Percent inhibition of serotonin-induced B-J reflex (Bezold-Jarisch reflex)in the right femoral vein of rat at a dose of 10 ug/kg; type: functional; summary of the method: as §1
# Rattus norvegicus [5] = assay: (§3) Percent inhibition of serotonin-induced B-J reflex (Bezold-Jarisch reflex)in the right femoral vein of rat at a dose of 100 ug/kg; type: functional; summary of the method: as §1
# Rattus norvegicus [6] = assay: (§4) Percent inhibition of serotonin-induced B-J reflex (Bezold-Jarisch reflex)in the right femoral vein of rat at a dose of 2 ug/kg; type: functional; summary of the method: as §1
# Rattus norvegicus [7] = assay: Percent inhibition of serotonin-induced B-J reflex (Bezold-Jarisch reflex)in the right femoral vein of rat at a dose of 1 mg/kg po; type: functional
# Rattus norvegicus [8] = assay: Percent inhibition of serotonin-induced B-J reflex (Bezold-Jarisch reflex)in the right femoral vein of rat at a dose of 20 ug/kg; type: functional; summary of the method: as §2
# Rattus norvegicus [9] = assay: as §4; type: functional; summary of the method: as §2; remark: listed apart in the source
# Rattus norvegicus [10] = assay: as §3; type: functional; summary of the method: as §2; remark: listed apart in the source
Compound,Response (Rattus norvegicus [2]) [%],Ki [3] [nM],inhibition in vivo at 0.002 mg/kg (Rattus norvegicus [6]) [%],inhibition in vivo at 0.02 mg/kg (Rattus norvegicus [8]) [%],other results
Cc1[nH]c2ccc(O)cc2c1CCN,41,1220,–,–,inhibition in vivo at 0.05 mg/kg (Rattus norvegicus [1]): 66%; inhibition in vivo at 0.01 mg/kg (Rattus norvegicus [4]): 23%
c1ccc2c(-c3csc(Cc4c[nH]cn4)n3)c[nH]c2c1,14,14.2,–,–,inhibition in vivo at 0.1 mg/kg (Rattus norvegicus [5]): 63%
Cc1[nH]cnc1Cc1nc(-c2ccccc2)cs1,0,1.5,11,86,inhibition in vivo at 1 mg/kg (Rattus norvegicus [7]): 67%
Cc1[nH]cnc1Cc1nc(-c2c[nH]c3ccccc23)cs1,0,10.4,–,–,inhibition in vivo at 0.1 mg/kg (Rattus norvegicus [5]): 45%
N=C(N)NCc1nc(-c2c[nH]c3ccccc23)cs1,60,3.3,–,82,inhibition in vivo at 0.002 mg/kg (Rattus norvegicus [9]): 51%; inhibition in vivo at 1 mg/kg (Rattus norvegicus [7]): 0%
c1ccc(-c2csc(Cc3c[nH]cn3)n2)cc1,80,0.99,41,–,–
Cc1nc(Cc2nc(-c3ccccc3)cs2)c[nH]1,0,226,–,–,inhibition in vivo at 0.1 mg/kg (Rattus norvegicus [10]): 7%
Cc1nccn1Cc1nc(-c2c[nH]c3ccccc23)cs1,0,> 1000,–,–,inhibition in vivo at 0.1 mg/kg (Rattus norvegicus [10]): 7%
CN1[C@@H]2CC[C@H]1C[C@@H](OC(=O)c1c[nH]c3ccccc13)C2 [TROPISETRON],0,–,76,–,–
Cc1nccn1CC1CCc2c(c3ccccc3n2C)C1=O (centres undefined) [ONDANSETRON],0,–,–,90,inhibition in vivo at 0.002 mg/kg (Rattus norvegicus [9]): 43%
